# Columns and labels:
# MCF7 = experiment: Cytotoxicity against human MCF7 cells assessed as inhibition of cell growth incubated for 72 hrs by MTT assay; assay type: functional, cell-based; conditions: MCF7, 72 h
# [1] = Half life in human liver microsomes at 1 uM incubated for 30 mins in presence of NADPH by LC-MS/MS analysis; assay type: ADME, Microsome; conditions: 0.5 h
# Outline: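 Human liver microsomes (1 mg/mL final) in 100 mM phosphate buffer with or without NADPH; compound at 1 μM final, 37 °C. Samples taken at 0, 5, 10, 20, 30 min (0 and 30 min without NADPH), quenched with cold acetonitrile containing internal standards, analysed by LC-MS/MS; verapamil as control.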
# [2] = Stability in CD-1 mouse plasma at 37.7 micromol/kg,ip administration measured after 22 hrs by LC-MS/MS analysis; assay type: ADME, cell-free; conditions: at 37.7 µmol/kg
# Outline: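 Female CD-1 mice (n=3) dosed i.p. at 37.7 μmol/kg (equimolar across compounds). Blood (20 μL) drawn at 0.25, 5 and 22 h and processed to plasma. Drug levels quantified by LC-MS/MS.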
# [3] = Cytotoxicity against CD-1 mouse Primary hepatocyte assessed as inhibition of cell growth incubated for 72 hrs by MTT assay; assay type: toxicity, cell-based; conditions: primary hepatocytes
# [4] = Half life in CD-1 mouse at 1 mg/kg,iv administration measured upto 48 hrs by LC-MS/MS analysis; assay type: ADME, organism-based; conditions: in vivo
# Outline: (§1)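 Single intravenous bolus in ICR male mice (n = 3, 6 weeks); dosing solution 0.5 mg/mL in 20% DMSO, 16% PEG, 4% dextrose in PBS. Tail-vein blood (10 μL) taken at 2, 5, 15, 30 min and 1, 2, 4, 8, 24, 48 h. Plasma quantified by LC-MS/MS against a 0.5–1000 ng/mL calibration; parameters from non-compartmental analysis.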
# [5] = Tmax in CD-1 mouse at 1 mg/kg,iv administration measured upto 48 hrs by LC-MS/MS analysis; assay type: ADME, organism-based; conditions: in vivo
# Outline: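 Male ICR mice (n=3, 6 weeks) given 1 mg/kg i.v. from a 0.5 mg/mL solution in 20% DMSO/16% PEG/4% dextrose in PBS. Tail-vein blood (10 μL) drawn at 2, 5, 15 and 30 min and at 1, 2, 4, 8, 24 and 48 h. Plasma quantified by LC-MS/MS against 0.5–1000 ng/mL calibration standards with QC samples. Parameters from non-compartmental analysis.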
# [6] = Cmax in CD-1 mouse at 1 mg/kg,iv administration measured upto 48 hrs by LC-MS/MS analysis; assay type: ADME, organism-based; conditions: in vivo; outline: as §1
# [7] = AUC (0 to t) in CD-1 mouse at 1 mg/kg,iv administration measured upto 48 hrs by LC-MS/MS analysis; assay type: ADME, organism-based; conditions: in vivo; outline: as §1
# [8] = Clearance in CD-1 mouse at 1 mg/kg,iv administration measured upto 48 hrs by LC-MS/MS analysis; assay type: ADME, organism-based; conditions: in vivo; outline: as §1
# [9] = Half life in CD-1 mouse at 10 mg/kg,po administration measured upto 48 hrs by LC-MS/MS analysis; assay type: ADME, organism-based; conditions: in vivo
# Outline: (§2)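 Oral gavage in ICR male mice (n = 3); dosing solution 1 mg/mL in 20% DMSO, 16% PEG, 4% dextrose in PBS. Tail-vein blood (10 μL) taken at 15, 30 min and 1, 2, 4, 8, 24, 48 h. Plasma quantified by LC-MS/MS against a 0.5–1000 ng/mL calibration; parameters from a non-compartmental extravascular model.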
# [10] = Tmax in CD-1 mouse at 10 mg/kg,po administration measured upto 48 hrs by LC-MS/MS analysis; assay type: ADME, organism-based; conditions: in vivo
# Outline: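 Male ICR mice (n=3) dosed by oral gavage at 10 mg/kg from a 1 mg/mL solution in 20% DMSO/16% PEG/4% dextrose in PBS. Tail-vein blood (10 μL) drawn at 15 and 30 min and at 1, 2, 4, 8, 24 and 48 h. Plasma quantified by LC-MS/MS against calibration standards. Parameters from non-compartmental extravascular model.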
# [11] = Cmax in CD-1 mouse at 10 mg/kg,po administration measured upto 48 hrs by LC-MS/MS analysis; assay type: ADME, organism-based; conditions: in vivo; outline: as §2
# [12] = AUC (0 to t) in CD-1 mouse at 10 mg/kg,po administration measured upto 48 hrs by LC-MS/MS analysis; assay type: ADME, organism-based; conditions: in vivo; outline: as §2
# [13] = Oral bioavailability in CD-1 mouse at 10 mg/kg administration measured upto 48 hrs by LC-MS/MS analysis; assay type: ADME, organism-based; conditions: in vivo
# [14] = target: Prostaglandin G/H synthase 1 (Homo sapiens, UniProt P23219); experiment: Inhibition of COX1 (unknown origin); assay type: toxicity
# Sequence of Prostaglandin G/H synthase 1 (P23219 whole entry): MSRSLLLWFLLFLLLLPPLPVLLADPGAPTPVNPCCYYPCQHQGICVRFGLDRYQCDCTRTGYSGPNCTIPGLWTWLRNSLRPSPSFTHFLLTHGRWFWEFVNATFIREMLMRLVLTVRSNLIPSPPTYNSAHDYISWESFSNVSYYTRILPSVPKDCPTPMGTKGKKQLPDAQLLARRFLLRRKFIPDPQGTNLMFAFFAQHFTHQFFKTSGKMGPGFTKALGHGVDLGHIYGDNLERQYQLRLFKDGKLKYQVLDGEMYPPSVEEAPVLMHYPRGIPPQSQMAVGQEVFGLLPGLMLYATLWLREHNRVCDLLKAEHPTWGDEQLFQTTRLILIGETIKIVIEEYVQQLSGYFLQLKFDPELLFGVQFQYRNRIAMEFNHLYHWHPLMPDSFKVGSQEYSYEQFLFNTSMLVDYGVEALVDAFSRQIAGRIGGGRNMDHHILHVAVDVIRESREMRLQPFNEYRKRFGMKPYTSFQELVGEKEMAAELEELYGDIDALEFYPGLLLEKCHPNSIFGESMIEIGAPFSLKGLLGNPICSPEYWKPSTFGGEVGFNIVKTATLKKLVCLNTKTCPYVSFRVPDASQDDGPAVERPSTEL
# Outline: (§3)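 Tested in a commercial off-target safety screening panel of 78 targets. Values reported as RC50, taken as IC50 except for agonist mode, where RC50 is EC50.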
# [15] = target: T1, Prostaglandin G/H synthase 2 (Homo sapiens, UniProt P35354); experiment: Inhibition of COX2 (unknown origin); assay type: toxicity; outline: as §3
# T1 sequence (P35354 whole entry): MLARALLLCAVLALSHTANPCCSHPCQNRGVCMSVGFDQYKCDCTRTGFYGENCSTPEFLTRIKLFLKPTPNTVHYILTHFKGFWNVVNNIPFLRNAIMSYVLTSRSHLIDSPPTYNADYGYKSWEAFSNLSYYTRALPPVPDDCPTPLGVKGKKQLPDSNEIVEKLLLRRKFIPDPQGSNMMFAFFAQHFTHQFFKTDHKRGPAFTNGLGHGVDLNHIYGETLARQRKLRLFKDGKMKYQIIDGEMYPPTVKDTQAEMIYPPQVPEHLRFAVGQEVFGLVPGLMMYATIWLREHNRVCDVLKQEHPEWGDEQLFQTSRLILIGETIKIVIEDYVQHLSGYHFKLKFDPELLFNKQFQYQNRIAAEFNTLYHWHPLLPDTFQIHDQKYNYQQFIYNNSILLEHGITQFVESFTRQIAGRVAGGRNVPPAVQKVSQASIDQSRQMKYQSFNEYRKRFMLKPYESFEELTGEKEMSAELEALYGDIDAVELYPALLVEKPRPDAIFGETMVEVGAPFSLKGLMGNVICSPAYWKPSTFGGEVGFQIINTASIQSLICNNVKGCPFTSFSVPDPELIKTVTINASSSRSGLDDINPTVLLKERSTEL
# [16] = target: Voltage-gated inwardly rectifying potassium channel KCNH2 (Homo sapiens, UniProt Q12809); experiment: Inhibition of hERG transfected in HEK293 cells by patch clamp assay; assay type: toxicity, cell-based
# Sequence of Voltage-gated inwardly rectifying potassium channel KCNH2 (Q12809 whole entry): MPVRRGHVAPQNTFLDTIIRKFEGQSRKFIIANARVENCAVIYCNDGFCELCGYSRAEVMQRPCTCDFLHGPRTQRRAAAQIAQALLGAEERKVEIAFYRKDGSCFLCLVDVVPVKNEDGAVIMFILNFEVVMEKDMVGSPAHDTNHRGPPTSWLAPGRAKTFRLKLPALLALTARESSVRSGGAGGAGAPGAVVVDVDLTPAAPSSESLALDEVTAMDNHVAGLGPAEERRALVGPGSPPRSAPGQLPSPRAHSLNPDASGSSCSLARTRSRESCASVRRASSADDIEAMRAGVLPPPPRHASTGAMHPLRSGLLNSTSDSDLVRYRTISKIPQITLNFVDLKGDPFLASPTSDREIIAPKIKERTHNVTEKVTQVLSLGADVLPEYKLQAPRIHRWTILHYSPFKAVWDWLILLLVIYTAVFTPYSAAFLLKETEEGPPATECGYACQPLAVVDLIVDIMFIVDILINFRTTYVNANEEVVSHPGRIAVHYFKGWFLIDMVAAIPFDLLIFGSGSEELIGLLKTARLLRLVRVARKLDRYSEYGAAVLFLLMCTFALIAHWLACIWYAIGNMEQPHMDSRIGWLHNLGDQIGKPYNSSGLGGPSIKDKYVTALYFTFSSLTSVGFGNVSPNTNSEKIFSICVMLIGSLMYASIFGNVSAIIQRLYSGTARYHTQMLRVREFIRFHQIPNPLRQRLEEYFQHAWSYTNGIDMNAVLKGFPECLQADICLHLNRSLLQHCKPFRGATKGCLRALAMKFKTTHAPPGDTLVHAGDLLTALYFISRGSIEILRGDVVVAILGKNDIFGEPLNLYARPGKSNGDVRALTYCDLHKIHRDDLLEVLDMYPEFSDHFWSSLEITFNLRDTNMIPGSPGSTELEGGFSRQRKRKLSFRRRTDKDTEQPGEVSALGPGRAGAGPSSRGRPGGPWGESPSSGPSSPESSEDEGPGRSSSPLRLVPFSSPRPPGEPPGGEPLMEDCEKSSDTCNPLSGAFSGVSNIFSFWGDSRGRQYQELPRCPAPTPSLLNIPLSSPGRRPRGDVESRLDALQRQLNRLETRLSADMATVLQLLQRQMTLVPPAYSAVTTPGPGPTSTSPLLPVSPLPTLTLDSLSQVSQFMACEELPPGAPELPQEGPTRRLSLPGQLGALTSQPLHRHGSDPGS
# hERG (KCNH2) = hERG (KCNH2) (Homo sapiens, UniProt Q12809); experiment: Inhibition of hERG transfected in HEK293 cells at 30 uM by patch clamp assay relative to control; assay type: toxicity, cell-based; conditions: HEK293 cells transfected with hERG
# Sequence of hERG (KCNH2) (Q12809 whole entry): as above
# [17] = Drug concentration in CD-1 mouse plasma at 37.7 micromol/kg,ip administration measured after 22 hrs by LC-MS/MS analysis; assay type: ADME, cell-free; conditions: dose 37.7 µmol/kg
# Outline: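 Female CD-1 mice (n = 3) dosed ip at 37.7 μmol/kg. Blood (20 μL) taken at 0.25, 5 and 22 h, processed to plasma, and drug quantified by LC-MS/MS.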
# [18] = Stability in human plasma incubated upto 150 mins; assay type: ADME, cell-free; conditions: 2.5 h
# [19] = Toxicity in mouse assessed as mild stress at 100 mg/kg,po administration for 4 weeks; assay type: organism-based; conditions: in vivo, 672 h
# Outline: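 Mice dosed orally at up to 100 mg/kg, the highest dose tested. Observed for signs of stress.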
# [20] = Toxicity in mouse assessed as body weight loss at 50 mg/kg,po administration for 4 weeks; assay type: organism-based; conditions: in vivo, 672 h
# Outline: (§4)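 Mice dosed orally once daily at 50 or 100 mg/kg for 4 weeks. Body weight monitored throughout.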
# [21] = Toxicity in mouse assessed as body weight loss at 100 mg/kg,po administration for 4 weeks; assay type: organism-based; conditions: in vivo, 672 h; outline: as §4
# CYP1A2 = experiment: Stability in human liver microsomes assessed as CYP1A2-mediated drug metabolism incubated for 1 hr; assay type: ADME, Microsome; conditions: read-out: Drug metabolism
compound,measurement,setting,value
C/C(=N\N=c1/sc2ccccc2n1C)c1ccc(F)cn1,IC50,MCF7,> 1000 nM
C/C(=N\N=c1/[nH]c2cc(F)c(F)cc2n1C)c1ccc(C(=O)O)cn1,IC50,MCF7,> 1000 nM
C/C(=N\N=c1n(C)c2ccccc2n1C)c1ccc(F)cn1,IC50,MCF7,> 1000 nM
C/C(=N\N=c1/[nH]c2cc(F)c(F)cc2n1C)c1ccc(OCCCN2CCOCC2)cn1,IC50,MCF7,30.5 nM
C/C(=N\N=c1/[nH]c2cc(F)c(F)cc2n1C)c1ccc(-c2nnn[nH]2)cn1,IC50,MCF7,> 1000 nM
C/C(=N\N=c1/[nH]c2cc(F)c(F)cc2n1C)c1ccccn1,IC50,MCF7,6.3 nM
COC(=O)c1ccc(/C(C)=N/N=c2\[nH]c3cc(F)c(F)cc3n2C)nc1,IC50,MCF7,2.9 nM
C/C(=N\N=c1/[nH]c2cc(F)c(F)cc2n1C)c1ccccc1,IC50,MCF7,> 1000 nM
C/C(=N\N=c1/[nH]c2cc(F)c(F)cc2n1C)c1cocn1,IC50,MCF7,> 1000 nM
C/C(=N\Nc1nc2ccccc2n1C)c1ccccn1,IC50,MCF7,22 nM
same,t1/2,[1],3 min
C/C(=N\N=c1/[nH]c2cc(F)c(F)cc2n1C)c1ccncc1,IC50,MCF7,> 1000 nM
C/C(=N\N=c1/[nH]c2cc(F)c(F)cc2n1C)c1ccc(-c2cnn(C)c2)cn1,IC50,MCF7,6.7 nM
C/C(=N\N=c1/[nH]c2cc(Cl)c(Cl)cc2n1C)c1ccc(F)cn1,IC50,MCF7,18 nM
C/C(=N\N=c1/[nH]c2cc(F)c(F)cc2n1C)c1ccc(C(N)=O)cn1,IC50,MCF7,2.7 nM
C/C(=N\N=c1/[nH]c2cc(F)c(F)cc2n1C)c1cccnc1,IC50,MCF7,> 1000 nM
C/C(=N\N=c1/[nH]c2cc(F)c(F)cc2n1C)c1cccs1,IC50,MCF7,> 1000 nM
C/C(=N\N=c1/[nH]c2cc(F)c(F)cc2n1C)c1ccc(C(=O)N2CCOCC2)cn1,IC50,MCF7,44.7 nM
C/C(=N\Nc1nc2ccccc2n1C)c1ccc(F)cn1,IC50,MCF7,5.4 nM
same,t1/2,[1],4.93 min
same,Stability,[2],Stable
Cn1c(N2N=C(c3ccccn3)CC2=O)nc2ccccc21,IC50,MCF7,> 1000 nM
C/C(=N\N=c1/[nH]c2cc(F)c(F)cc2n1C)c1ccncn1,IC50,MCF7,10.7 nM
Cn1c(NNC(=O)c2ccccn2)nc2ccccc21,IC50,MCF7,494 nM
C/C(=N\Nc1nc2cc(F)ccc2n1C)c1ccc(F)cn1,IC50,MCF7,2.5 nM
same,t1/2,[1],5.76 min
same,Stability,[2],Stable
C/C(=N\Nc1nc2cc(F)c(F)cc2n1C)c1ncccn1,IC50 at 72 h,[3],> 1000 nM
same,t1/2,[4],195 min
same,Tmax,[5],1.98 min
same,Cmax,[6],552 ng/mL
same,AUCt,[7],87.6 ng·h/mL
same,clearance,[8],176 mL/min/kg
same,t1/2,[9],545 min
same,Tmax,[10],15 min
same,Cmax,[11],89 ng/mL
same,AUCt,[12],477 ng·h/mL
same,F,[13],54.4%
same,IC50,[14],2900 nM
same,IC50,[15],2400 nM
same,IC50,[16],> 30000 nM
same,inhibition at 30 µM,hERG (KCNH2),< 50%
same,t1/2,[1],3.71 min
same,concentration at 22 h,[17],117 nM
same,Stability,[18],Stable
same,Activity,[19],Non-Toxic
same,Activity,[20],Non-Toxic
same,Activity,[21],Non-Toxic
same,Stability,[2],Stable
same,metabolised at 1 h,CYP1A2,98%
C/C(=N\Oc1nc2ccccc2n1C)c1ccccn1,IC50,MCF7,> 1000 nM
C/C(=N\N=c1/[nH]c2cc(F)c(F)cc2n1C)c1ccc(OCCCS(C)(=O)=O)cn1,IC50,MCF7,249 nM
C/C(=N\N=c1/[nH]c2cc(F)c(F)cc2n1C)c1cn(C)cn1,IC50,MCF7,> 1000 nM

# From ChEMBL document CHEMBL5543124, “Lead Compound Development of SRC-3 Inhibitors with Improved Pharmacokinetic Properties and Anticancer Efficacy” (J Med Chem, 2024)
